Measurements from ChEMBL document CHEMBL4033712, “Synthesis and biological evaluation of new C-12(α/β)-(N-) sulfamoyl-phenylamino-14-deoxy-andrographolide derivatives as potent anti-cancer agents” (Bioorg Med Chem Lett, 2017).

Assays:
Assay type in all cases: functional
K562 = experiment: Anticancer activity against human K562 cells assessed as cell growth at 10 uM after 48 hrs by sulforhodamine B assay relative to control; settings: K562, 48 h, read-out: Activity
Summary of the method: (§1)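 Single-dose NCI-60 panel screen: compound added at 10 µM and the culture incubated 48 h. The end point was read by protein staining with sulforhodamine B. The value is percent growth of treated cells relative to untreated control cells, reported as a mean graph across the panel.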

RPMI-8226 = experiment: Anticancer activity against human RPMI8226 cells assessed as cell growth at 10 uM after 48 hrs by sulforhodamine B assay relative to control; settings: RPMI-8226, 48 h, read-out: Activity; summary of the method: as §1
A549 = experiment: Anticancer activity against human A549/ATCC cells assessed as cell growth at 10 uM after 48 hrs by sulforhodamine B assay relative to control; settings: A549, 48 h, read-out: Activity; summary of the method: as §1
HOP-62 = experiment: Anticancer activity against human HOP62 cells assessed as cell growth at 10 uM after 48 hrs by sulforhodamine B assay relative to control; settings: HOP-62, 48 h, read-out: Activity; summary of the method: as §1
NCI-H322M = experiment: Anticancer activity against human NCI-H322M cells assessed as cell growth at 10 uM after 48 hrs by sulforhodamine B assay relative to control; settings: read-out: Activity; summary of the method: as §1
NCI-H522 = experiment: Anticancer activity against human NCI-H522 cells assessed as cell growth at 10 uM after 48 hrs by sulforhodamine B assay relative to control; settings: NCI-H522, 48 h, read-out: Activity; summary of the method: as §1
HCC 2998 = experiment: Anticancer activity against human HCC2998 cells assessed as cell growth at 10 uM after 48 hrs by sulforhodamine B assay relative to control; settings: HCC 2998, 48 h, read-out: Activity; summary of the method: as §1
HCT-116 = experiment: Anticancer activity against human HCT116 cells assessed as cell growth at 10 uM after 48 hrs by sulforhodamine B assay relative to control; settings: HCT-116, 48 h, read-out: Activity; summary of the method: as §1
HCT-15 = experiment: Anticancer activity against human HCT15 cells assessed as cell growth at 10 uM after 48 hrs by sulforhodamine B assay relative to control; settings: HCT-15, 48 h, read-out: Activity; summary of the method: as §1
KM12 = experiment: Anticancer activity against human KM12 cells assessed as cell growth at 10 uM after 48 hrs by sulforhodamine B assay relative to control; settings: KM12, 48 h, read-out: Activity; summary of the method: as §1
SW-620 = experiment: Anticancer activity against human SW620 cells assessed as cell growth at 10 uM after 48 hrs by sulforhodamine B assay relative to control; settings: SW-620, 48 h, read-out: Activity
Summary of the method: (§2)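 NCI-60 single-dose screen: compound added at 10 µM, cultures incubated 48 h. End point by sulforhodamine B protein-binding dye. Value reported as percent growth of treated cells relative to untreated control cells.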

SNB-75 = experiment: Anticancer activity against human SNB75 cells assessed as cell growth at 10 uM after 48 hrs by sulforhodamine B assay relative to control; settings: SNB-75, 48 h, read-out: Activity; summary of the method: as §2
U-251 = experiment: Anticancer activity against human U251 cells assessed as cell growth at 10 uM after 48 hrs by sulforhodamine B assay relative to control; settings: U-251, 48 h, read-out: Activity; summary of the method: as §2
LOX IMVI = experiment: Anticancer activity against human LOXIMVI cells assessed as cell growth at 10 uM after 48 hrs by sulforhodamine B assay relative to control; settings: read-out: Activity; summary of the method: as §1
Malme-3M = experiment: Anticancer activity against human MALME-3M cells assessed as cell growth at 10 uM after 48 hrs by sulforhodamine B assay relative to control; settings: read-out: Activity; summary of the method: as §1
M14 = experiment: Anticancer activity against human M14 cells assessed as cell growth at 10 uM after 48 hrs by sulforhodamine B assay relative to control; settings: M14, 48 h, read-out: Activity; summary of the method: as §1
MDA-MB-435 = experiment: Anticancer activity against human MDA-MB-435 cells assessed as cell growth at 10 uM after 48 hrs by sulforhodamine B assay relative to control; settings: MDA-MB-435, 48 h, read-out: Activity; summary of the method: as §1
SK-MEL-2 = experiment: Anticancer activity against human SK-MEL-2 cells assessed as cell growth at 10 uM after 48 hrs by sulforhodamine B assay relative to control; settings: SK-MEL-2, 48 h, read-out: Activity; summary of the method: as §1
SK-MEL-28 = experiment: Anticancer activity against human SK-MEL-28 cells assessed as cell growth at 10 uM after 48 hrs by sulforhodamine B assay relative to control; settings: SK-MEL-28, 48 h, read-out: Activity; summary of the method: as §1
UACC-62 = experiment: Anticancer activity against human UACC62 cells assessed as cell growth at 10 uM after 48 hrs by sulforhodamine B assay relative to control; settings: UACC-62, 48 h, read-out: Activity; summary of the method: as §2
OVCAR-3 = experiment: Anticancer activity against human OVCAR3 cells assessed as cell growth at 10 uM after 48 hrs by sulforhodamine B assay relative to control; settings: OVCAR-3, 48 h, read-out: Activity; summary of the method: as §1
OVCAR-5 = experiment: Anticancer activity against human OVCAR5 cells assessed as cell growth at 10 uM after 48 hrs by sulforhodamine B assay relative to control; settings: OVCAR-5, 48 h, read-out: Activity; summary of the method: as §1
OVCAR-8 = experiment: Anticancer activity against human OVCAR8 cells assessed as cell growth at 10 uM after 48 hrs by sulforhodamine B assay relative to control; settings: OVCAR-8, 48 h, read-out: Activity; summary of the method: as §1
786-0 = experiment: Anticancer activity against human 786-0 cells assessed as cell growth at 10 uM after 48 hrs by sulforhodamine B assay relative to control; settings: 786-0, 48 h, read-out: Activity; summary of the method: as §1
ACHN = experiment: Anticancer activity against human ACHN cells assessed as cell growth at 10 uM after 48 hrs by sulforhodamine B assay relative to control; settings: read-out: Activity; summary of the method: as §1
SN12C = experiment: Anticancer activity against human SN12C cells assessed as cell growth at 10 uM after 48 hrs by sulforhodamine B assay relative to control; settings: read-out: Activity; summary of the method: as §1
TK-10 = experiment: Anticancer activity against human TK10 cells assessed as cell growth at 10 uM after 48 hrs by sulforhodamine B assay relative to control; settings: TK-10, 48 h, read-out: Activity; summary of the method: as §2
UO-31 = experiment: Anticancer activity against human UO31 cells assessed as cell growth at 10 uM after 48 hrs by sulforhodamine B assay relative to control; settings: UO-31, 48 h, read-out: Activity; summary of the method: as §2
MCF7 = experiment: Anticancer activity against human MCF7 cells assessed as cell growth at 10 uM after 48 hrs by sulforhodamine B assay relative to control; settings: MCF7, 48 h, read-out: Activity; summary of the method: as §1
MDA-MB-231 = experiment: Anticancer activity against human MDA-MB-231 cells assessed as cell growth at 10 uM after 48 hrs by sulforhodamine B assay relative to control; settings: MDA-MB-231, 48 h, read-out: Activity; summary of the method: as §1
Hs-578T = experiment: Anticancer activity against human Hs 578T cells assessed as cell growth at 10 uM after 48 hrs by sulforhodamine B assay relative to control; settings: read-out: Activity; summary of the method: as §1
T47D = experiment: Anticancer activity against human T47D cells assessed as cell growth at 10 uM after 48 hrs by sulforhodamine B assay relative to control; settings: read-out: Activity; summary of the method: as §2

| Compound | growth at 10 µM (K562) | growth at 10 µM (RPMI-8226) | growth at 10 µM (A549) | growth at 10 µM (HOP-62) | growth at 10 µM (NCI-H322M) | growth at 10 µM (NCI-H522) | growth at 10 µM (HCC 2998) | growth at 10 µM (HCT-116) | growth at 10 µM (HCT-15) | growth at 10 µM (KM12) | growth at 10 µM (SW-620) | growth at 10 µM (SNB-75) | growth at 10 µM (U-251) | growth at 10 µM (LOX IMVI) | growth at 10 µM (Malme-3M) | growth at 10 µM (M14) | growth at 10 µM (MDA-MB-435) | growth at 10 µM (SK-MEL-2) | growth at 10 µM (SK-MEL-28) | growth at 10 µM (UACC-62) | other results |
| --- | --- | --- | --- | --- | --- | --- | --- | --- | --- | --- | --- | --- | --- | --- | --- | --- | --- | --- | --- | --- | --- |
| C=C1CC[C@@H]2[C@](C)(COC(C)=O)[C@H](OC(C)=O)CC[C@@]2(C)[C@H]1CC(Nc1ccc(S(=O)(=O)Nc2ncccn2)cc1)C1=CCOC1=O (stereo partly drawn) | 4.6% | -12.7% | 44.7% | 126% | 50.9% | -67.7% | 32% | -55% | -51.4% | -13.2% | -70% | 25.6% | -19% | -79.8% | -4.93% | 4.76% | -14.8% | 41.9% | -17.7% | 3.93% | growth at 10 µM (OVCAR-3): -80.6%; growth at 10 µM (OVCAR-5): -1.98%; growth at 10 µM (OVCAR-8): 3.81%; growth at 10 µM (786-0): -10.1%; growth at 10 µM (ACHN): -56.1%; growth at 10 µM (SN12C): 7.64%; growth at 10 µM (TK-10): 35.1%; growth at 10 µM (UO-31): -17.9%; growth at 10 µM (MCF7): -19.6%; growth at 10 µM (MDA-MB-231): -1.01%; growth at 10 µM (Hs-578T): 51.2%; growth at 10 µM (T47D): 42.3% |
| C=C1CC[C@@H]2[C@](C)(COC(C)=O)[C@H](OC(C)=O)CC[C@@]2(C)[C@H]1CC(Nc1ccc(S(=O)(=O)Nc2nccc(C)n2)cc1)C1=CCOC1=O (stereo partly drawn) | 3.62% | -5.56% | 63.4% | 156% | 64.8% | -50.6% | 68.2% | -32.2% | -42% | 13.2% | -49.6% | 9.66% | 14.6% | -72.9% | -0.7% | 11.2% | 0.23% | 40.1% | -7.05% | 24.2% | growth at 10 µM (OVCAR-3): -45%; growth at 10 µM (OVCAR-5): 26.9%; growth at 10 µM (OVCAR-8): 10.5%; growth at 10 µM (786-0): 32.5%; growth at 10 µM (ACHN): -37.2%; growth at 10 µM (SN12C): 25.1%; growth at 10 µM (TK-10): 83%; growth at 10 µM (UO-31): 33.4%; growth at 10 µM (MCF7): 0.14%; growth at 10 µM (MDA-MB-231): 13.3%; growth at 10 µM (Hs-578T): 68.6%; growth at 10 µM (T47D): 69.1% |
| C=C1CC[C@@H]2[C@](C)(COC(C)=O)[C@H](OC(C)=O)CC[C@@]2(C)[C@H]1CC(Nc1ccc(S(=O)(=O)Nc2nccs2)cc1)C1=CCOC1=O (stereo partly drawn) | 3.4% | -13.3% | 43.7% | 120% | 59.9% | -61.9% | 54.2% | -30.4% | -39.2% | -0.89% | -72.7% | 28.3% | 4.21% | -88.3% | 0.4% | 8.12% | -8.31% | 28.4% | -16.3% | 21.2% | growth at 10 µM (OVCAR-3): -70.2%; growth at 10 µM (OVCAR-5): 7.82%; growth at 10 µM (OVCAR-8): 4.39%; growth at 10 µM (786-0): 6.27%; growth at 10 µM (ACHN): -46.6%; growth at 10 µM (SN12C): 15.6%; growth at 10 µM (TK-10): 55%; growth at 10 µM (UO-31): 13.5%; growth at 10 µM (MCF7): -21.3%; growth at 10 µM (MDA-MB-231): 5.69%; growth at 10 µM (Hs-578T): 51.9%; growth at 10 µM (T47D): 34.6% |
| C=C1CC[C@@H]2[C@](C)(COC(C)=O)[C@H](OC(C)=O)CC[C@@]2(C)[C@H]1CC(Nc1ccc(S(=O)(=O)Nc2cc(C)on2)cc1)C1=CCOC1=O (stereo partly drawn) | 9.67% | -15.2% | 72.2% | 60.2% | 80.4% | -20.2% | 68.3% | -1.13% | 0.18% | 30.5% | 14.7% | 59.4% | 30% | -72.7% | 56.6% | 29.9% | 35% | 63% | 38.1% | 19.8% | growth at 10 µM (OVCAR-3): 7.95%; growth at 10 µM (OVCAR-5): 52.2%; growth at 10 µM (OVCAR-8): 16.1%; growth at 10 µM (786-0): 89.8%; growth at 10 µM (ACHN): 19.5%; growth at 10 µM (SN12C): 31.8%; growth at 10 µM (TK-10): 58.4%; growth at 10 µM (UO-31): 56.9%; growth at 10 µM (MCF7): 12.2%; growth at 10 µM (MDA-MB-231): 61.1%; growth at 10 µM (Hs-578T): 89.5%; growth at 10 µM (T47D): 63.6% |
